Screening data deposited in PubChem by Broad Institute.
SIRT5 block – blocks human SIRT5 desuccinylation of peptide | inhibition, % at 15 µM | Purified SirT5, succinyl-peptide AMC, trypsin-coupled fluorescence | 330,000 compounds, 1.1% hits | Q9NXA8; in the data active = inhibition above about 15%
Target sequence (Q9NXA8 whole entry, looked up): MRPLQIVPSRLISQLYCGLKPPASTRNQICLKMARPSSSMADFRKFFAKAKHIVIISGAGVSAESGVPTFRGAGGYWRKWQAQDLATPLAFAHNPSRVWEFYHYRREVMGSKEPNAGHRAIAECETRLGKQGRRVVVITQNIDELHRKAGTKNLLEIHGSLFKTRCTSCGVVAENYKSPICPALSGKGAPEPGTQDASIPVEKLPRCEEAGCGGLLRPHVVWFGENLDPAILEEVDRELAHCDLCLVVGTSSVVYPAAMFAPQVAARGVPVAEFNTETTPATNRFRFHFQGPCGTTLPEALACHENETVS
FN deposition inh – fibronectin deposition inhibition. 350,000 compounds, 0.086% hits. inhibition, % at 12.6 µM. AH1F fibroblasts, Alexa488-fibronectin deposition fluorescence, overnight;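 active = mean inhibition across replicates of 30% or more, regardless of how many single replicates reach that level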;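 also: positive control wells lacked labelled fibronectin entirely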
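Assay system: AH1F fibroblasts / Quantity: 10000 cells per well / Medium: DMEM plus 2% serum, read in PBS / Reagent: labelled fibronectin 24 nM / Dosing: single dose, pinned / Times: 1 h cell attachment, overnight exposure to compound and label / Signal: fluorescence, ex 485 nm, em 525 nm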
PGC1a acetyl inh – lowers PGC1a acetylation signal in U2OS cells | inhibition, % at 15.6 µM | AlphaScreen anti-acetyl-lysine; with virally co-expressed GCN5 acetyltransferase | 350,000 compounds, 0.17% hits;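 active = every replicate shows inhibition of at least 40%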;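 also: 0% = neutral control wells and 100% = positive control wells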
ERAP1 HTS inh – inhibitors of human ERAP1 aminopeptidase | Q9NZ08 | recombinant ERAP1, Leu-AMC fluorescence, 60 min | inhibition, % at 10.7 µM | 340,000 compounds, 0.15% hits;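 active = mean replicate inhibition of at least 30%, or all replicates individually reaching that 30% level; inactive = mean below 30% and not every replicate reaching it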;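 also: 0% = neutral control wells and 100% = L-leucinethiol positive control wells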
FGF22 binding – FGF22 (human) thermal shift binding; Q9HCT0; recombinant FGF22 thermal shift, SYPRO orange fluorescence; percent of sucrose octasulfate shift, DMSO zero; activity (Tm shift, normalised), % at 9.99 µM; 340,000 compounds, 1.5% hits;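 active = mean Tm shift, scaled 0 neutral to 100 positive control, at about 1.3% or above, every replicate too, limit read from the data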
Target sequence (Q9HCT0 whole entry, looked up): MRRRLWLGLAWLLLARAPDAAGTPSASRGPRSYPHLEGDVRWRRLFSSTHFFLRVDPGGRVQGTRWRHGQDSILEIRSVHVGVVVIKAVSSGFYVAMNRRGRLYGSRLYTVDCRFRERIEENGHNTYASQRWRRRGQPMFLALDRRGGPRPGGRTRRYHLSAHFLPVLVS
The depositor's hits bear a star. Compounds with a hit are over-represented: about 2.2% of the library has one in this group of screens.

For C[C@@H]1CN([C@@H](C)CO)C(=O)CCCn2cc(nn2)CO[C@@H]1CN(C)C(=O)Nc1ccc(C(C)(C)C)cc1 the results were FN deposition inh -16 and PGC1a acetyl inh 15.
`Cc1cc2c(Nc3ccccc3)ncnc2s1` gave SIRT5 block 16*, FN deposition inh 6, PGC1a acetyl inh -1, ERAP1 HTS inh 2 and FGF22 binding 0.
Screening CC(C)OC(=O)c1c(F)c(F)c(N2CCOCC2)c(F)c1F returned FN deposition inh 3 and PGC1a acetyl inh 57*.
C[C@@H]1CCCCO[C@H](CN(C)S(=O)(=O)c2ccc(Cl)cc2)[C@@H](C)CN([C@H](C)CO)C(=O)c2cc(NC(=O)Nc3ccc(F)cc3)ccc2O1 was read as SIRT5 block 16*, FN deposition inh -8, PGC1a acetyl inh 10, ERAP1 HTS inh 0 and FGF22 binding 0.
Screening CCC(=O)N1CC[C@@H]2[C@@H](CO)Nc3ccc(C#Cc4cccc(OC)c4)cc3[C@@H]21 returned FN deposition inh -4.
Screening CCC(C)(C)NC(=O)C(OC(=O)c1ccco1)c1ccccc1F (stereo not given) returned SIRT5 block -3, FN deposition inh 2, PGC1a acetyl inh -3, ERAP1 HTS inh -2 and FGF22 binding 0.
Screening COc1cc(-c2nc(CN3CCN(CC(C)C)C(=O)[C@@H]3C)c(C)o2)ccc1F returned SIRT5 block 0, FN deposition inh -2, ERAP1 HTS inh 0 and FGF22 binding 0.
For COc1ccc([N+](=O)[O-])cc1N(CC(=O)Nc1ccccc1C(=O)N1CCCC1)S(C)(=O)=O the results were SIRT5 block -3, FN deposition inh 0, PGC1a acetyl inh 0, ERAP1 HTS inh -2 and FGF22 binding 44*.
Screening CCOc1ccc2nc(NCCNC(=O)Nc3ccccc3)c(C#N)cc2c1 returned FN deposition inh -4 and PGC1a acetyl inh 64*.
O=c1[nH]c(CSc2nnnn2-c2ccccc2)nc2ccccc12 was read as SIRT5 block 1, FN deposition inh 0, PGC1a acetyl inh -6, ERAP1 HTS inh -2 and FGF22 binding 43*.
For O=S(=O)(Nc1cccc(S(=O)(=O)N2CCCC2)c1)c1ccccc1F the results were SIRT5 block 7, FN deposition inh -12, PGC1a acetyl inh -7, ERAP1 HTS inh -2 and FGF22 binding 0.
Cc1ccc(N(CC(=O)N/N=C/c2cccnc2)S(=O)(=O)c2ccccc2)cc1 was read as SIRT5 block 9, FN deposition inh 3, ERAP1 HTS inh -5 and FGF22 binding 44*.
For CCCC(C)C(=O)Nc1nc(C)c(-c2csc(Nc3ccc(Cl)cc3)n2)s1 (stereo not given) the results were SIRT5 block 31*, FN deposition inh -3, ERAP1 HTS inh -2 and FGF22 binding 0.
Screening C[C@@H]1CCCCO[C@H](CN(C)C(=O)C2CCCCC2)[C@H](C)CN([C@@H](C)CO)C(=O)c2cc(NC(=O)Nc3ccc(F)cc3)ccc2O1 returned SIRT5 block 16*, PGC1a acetyl inh -8, ERAP1 HTS inh 1 and FGF22 binding 0.
Screening COc1ccc(S(=O)(=O)Nc2ccc3c(c2)C(=O)N([C@H](C)CO)C[C@@H](C)[C@@H](CN(C)S(=O)(=O)c2ccc(Cl)cc2)OCCCC[C@@H](C)O3)cc1 returned SIRT5 block 11, FN deposition inh 4, PGC1a acetyl inh -22, ERAP1 HTS inh 0 and FGF22 binding 0.
Screening CC(=O)OCC(=O)C1=CCC2C3CCC4=CC(=O)C=CC4(C)C3(F)C(OC(C)=O)CC12C (stereo not given) returned SIRT5 block 0, FN deposition inh 2, ERAP1 HTS inh 1 and FGF22 binding 43*.
`N#CCC(=O)Nc1ccc(C(F)(F)F)cc1N1CCOCC1` gave SIRT5 block -1, FN deposition inh -1, ERAP1 HTS inh -1 and FGF22 binding 44*.
`CCC(=O)N1[C@H](CO)[C@H](c2ccc(-c3cccc(OC)c3)cc2)[C@@H]1CNC(C)=O` gave SIRT5 block -13, FN deposition inh 4 and ERAP1 HTS inh 1.
C[C@@H](NC(=O)C[C@H]1C[C@H]2c3cc(NS(C)(=O)=O)ccc3O[C@H]2[C@H](CO)O1)c1ccccc1 was read as SIRT5 block -3, FN deposition inh -8, PGC1a acetyl inh -8, ERAP1 HTS inh -1 and FGF22 binding 0.
Screening COc1ccc2c(c1)c(CC(=O)Nc1cccc(S(N)(=O)=O)c1)c(C)n2C(=O)c1ccc(Cl)cc1 returned SIRT5 block 17*, FN deposition inh 1, PGC1a acetyl inh -11 and FGF22 binding 0.
NC(=O)COC(=O)CC(NC(N)=O)c1ccc(Cl)cc1 (stereo not given) was read as SIRT5 block -4, FN deposition inh -12, PGC1a acetyl inh 107*, ERAP1 HTS inh 5 and FGF22 binding 0.
Screening Cn1c(=O)c2cc(NC(=O)Cc3cccnc3)ccc2n1-c1ccc2ccccc2c1 returned SIRT5 block 1, FN deposition inh 3, PGC1a acetyl inh 14, ERAP1 HTS inh -1 and FGF22 binding 0.
For COCCNC(=O)[C@H]1[C@H](CO)[C@H]2Cn3c(ccc(-c4ccc(F)cc4)c3=O)[C@@H]1N2C the results were SIRT5 block -8, ERAP1 HTS inh -2 and FGF22 binding 0.
O=C1CC2c3ccccc3C1C1C(=O)N(CCc3ccccc3)C(=O)C21 (stereo not given) was read as SIRT5 block 0, FN deposition inh -3, PGC1a acetyl inh -2, ERAP1 HTS inh -1 and FGF22 binding 43*.
For COc1ccccc1-c1ccc(C2[C@H]3CNC[C@@H]2N3S(=O)(=O)c2ccc(C)cc2)cc1 (stereo not given in full) the results were SIRT5 block 4, FN deposition inh 5, PGC1a acetyl inh 6 and ERAP1 HTS inh 6.
For CC(=O)Nc1ccc(C(=O)/C=C/c2ccco2)cc1 the results were FN deposition inh 0 and PGC1a acetyl inh 11.
Screening O=C(c1ccncc1)N1CC2(C1)[C@H](c1ccccc1)[C@@H](CO)N2CC1CCCC1 returned SIRT5 block -2, FN deposition inh -3, PGC1a acetyl inh -3, ERAP1 HTS inh 0 and FGF22 binding 0.
Screening C[C@H](CO)N1C[C@H](C)[C@H](CN(C)Cc2ccncc2)Oc2ccc(NS(=O)(=O)c3cn(C)cn3)cc2CC1=O returned SIRT5 block 2, PGC1a acetyl inh 0, ERAP1 HTS inh -12 and FGF22 binding 0.
`C[C@@H]1CN([C@@H](C)CO)C(=O)Cc2cc(NC(=O)Nc3cccc4ccccc34)ccc2O[C@H]1CN(C)C(=O)Nc1ccccc1` gave SIRT5 block 0, PGC1a acetyl inh -1, ERAP1 HTS inh 0 and FGF22 binding 0.
Screening C[C@H]1CN([C@@H](C)CO)C(=O)c2cccc(NC(=O)Nc3ccc4c(c3)OCO4)c2O[C@H]1CN(C)S(=O)(=O)c1ccc(Cl)cc1 returned SIRT5 block -6, PGC1a acetyl inh 1, ERAP1 HTS inh 3 and FGF22 binding 0.
Screening O=Cc1ccc(-n2cc(C=O)c3ccccc32)cc1 returned SIRT5 block 2, PGC1a acetyl inh 9, ERAP1 HTS inh 4 and FGF22 binding 43*.
